These results are taken from ChEMBL document CHEMBL3580617, “Discovery of Benzimidazole CYP11B2 Inhibitors with in Vivo Activity in Rhesus Monkeys” (ACS Med Chem Lett, 2015).

Data set [1] concerns Rhesus monkey. Briefly: In-vivo inhibition of CYP11B1 in low sodium diet fed rhesus monkey at free plasma concentration up to 27 nM dosed at 0.01 to 0.3 mg/kg, iv followed by 0.3 mg/kg ACTH dosing and measured 90 mins post ACTH administration by UPLC coupled with tandem mass spectrometry. It is filed as functional, organism-based. Particulars: Macaca mulatta. The essentials: (§1)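 Anesthetized rhesus monkeys were given i.v. doses from 0.001 to 0.3 mg/kg. Plasma aldosterone and 11-deoxycortisol were quantified by LC-MS at time points up to 180 min postdose, and AUCs were determined for each. Plasma drug was measured at 90 min postdose. Free (unbound) concentrations were calculated from the measured fraction unbound in rhesus plasma.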

The test system of data set [2] is Rhesus monkey. Description: Reduction in aldosterone levels in low sodium diet fed rhesus monkey at 0.01 mg/kg, iv followed by 0.3 mg/kg ACTH dosing and measured 30 mins to 180 mins post ACTH administration by UPLC coupled with tandem mass spectrometry. The format is functional, Macaca mulatta. The essentials: as §1
The test system of data set [3] is Rhesus monkey. Description: Reduction in aldosterone levels in low sodium diet fed rhesus monkey at 0.01 to 0.3 mg/kg, iv followed by 0.3 mg/kg ACTH dosing and measured 30 mins to 180 mins post ACTH administration by UPLC coupled with tandem mass spectrometry. The format is functional, organism-based. Particulars: Macaca mulatta; 0.001 to 0.3 mg/kg; in the assay text read “0.001 to 0.3 mg/kg” for “0.01 to 0.3 mg/kg”. The essentials:
as §1

Data set [4] can be described thus: (§2) Inhibition of rhesus monkey CYP11B2 expressed in V79 cells incubated for 1 hr before 11-deoxycorticosterone substrate addition by HTRF-based assay. It is filed as cell-based, Macaca mulatta. On the technique in general: TR-FRET usually uses a lanthanide donor and a delayed reading to cut background.
A further data set addresses Cytochrome P450 3A4 (Homo sapiens, UniProt P08684). Briefly: Inhibition of CYP3A4 (unknown origin). It is filed as ADME.
Data set [5] deals with Rhesus monkey. Description: […] in 11-deoxycortisol levels in low sodium diet fed rhesus monkey at free plasma concentration up to 27 nM dosed at 0.01 to 0.3 mg/kg, iv followed by 0.3 mg/kg ACTH dosing and measured 90 mins post ACTH administration by UPLC coupled with tandem mass spectrometry. It is filed as functional, organism-based. Particulars: Macaca mulatta. The essentials:
as §1

Data set [6] has as its system Rhesus monkey. Description: Reduction in aldosterone levels in low sodium diet fed rhesus monkey at 0.3 mg/kg, iv followed by 0.3 mg/kg ACTH dosing and measured 30 mins to 180 mins post ACTH administration by UPLC coupled with tandem mass spectrometry. The format is functional. Particulars: Macaca mulatta. The essentials: as §1
Data set [7] has as its system Rhesus monkey. Description: Reduction in aldosterone levels in low sodium diet fed rhesus monkey assessed as free plasma concentration causing reduction in aldosterone at 0.3 mg/kg, iv followed by 0.3 mg/kg ACTH dosing and measured 90 mins post ACTH administration by UPLC coupled with tandem mass spectrometry. It is filed as functional, Macaca mulatta. In a few lines:
as §1

Data set [8] concerns Rhesus monkey. Briefly: Reduction in aldosterone levels in low sodium diet fed rhesus monkey assessed as free plasma concentration causing reduction in aldosterone at 0.01 mg/kg, iv followed by 0.3 mg/kg ACTH dosing and measured 90 mins post ACTH administration by UPLC coupled with tandem mass spectrometry. The format is functional, Macaca mulatta. In a few lines: as §1
Data set [9] can be described thus: Inhibition of rhesus monkey CYP11B1. Details: species or system Macaca mulatta.
The test system of data set [10] is Rhesus monkey. Briefly: Increase in 11-deoxycortisol levels in low sodium diet fed rhesus monkey up to 0.3 mg/kg, iv followed by 0.3 mg/kg ACTH dosing and measured 30 mins to 180 mins post ACTH administration by UPLC coupled with tandem mass spectrometry. It is filed as functional, organism-based. Particulars: Macaca mulatta. The essentials: as §1
Data set [11] concerns the target T1, Cytochrome P450 11B2, mitochondrial (Homo sapiens, UniProt P19099).
T1 sequence (P19099 whole entry): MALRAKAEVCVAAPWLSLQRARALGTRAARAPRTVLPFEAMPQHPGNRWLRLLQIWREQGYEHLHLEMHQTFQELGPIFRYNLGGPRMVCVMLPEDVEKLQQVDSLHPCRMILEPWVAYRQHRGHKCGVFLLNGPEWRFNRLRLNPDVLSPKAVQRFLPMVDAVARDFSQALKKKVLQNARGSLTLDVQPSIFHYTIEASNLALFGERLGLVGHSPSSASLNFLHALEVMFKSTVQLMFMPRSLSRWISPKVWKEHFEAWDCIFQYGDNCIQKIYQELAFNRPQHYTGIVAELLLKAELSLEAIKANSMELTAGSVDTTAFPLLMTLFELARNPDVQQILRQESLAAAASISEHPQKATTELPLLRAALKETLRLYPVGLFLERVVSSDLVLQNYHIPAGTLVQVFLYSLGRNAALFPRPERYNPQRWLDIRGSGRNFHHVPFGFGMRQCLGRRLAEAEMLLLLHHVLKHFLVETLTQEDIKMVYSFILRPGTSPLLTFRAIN
Briefly: Inhibition of human CYP11B2 expressed in V79 cells incubated for 1 hr before 11-deoxycorticosterone substrate addition by HTRF-based assay. It is filed as cell-based. The essentials:
(§3)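 Human CYP11B2 and CYP11B1 inhibition was tested in cell-based assays. Selectivity was taken as the hCYP11B1 IC50 divided by the hCYP11B2 IC50.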

Data set [12] can be described thus: Half life in rhesus monkey at 1 mg/kg, po or 0.5 mg/kg, iv by LC-MS/MS method. It is filed as ADME, organism-based, Macaca mulatta. Particulars: in vivo.
Data set [13] concerns the target Voltage-dependent L-type calcium channel subunit alpha-1C (Homo sapiens, UniProt Q13936). Description: Block of Cav1.2 ion channel in functional assay (unknown origin).
For data set [14], the target named is Sodium channel protein type 5 subunit alpha (Homo sapiens, UniProt Q14524). Description: Block of Nav1.5 ion channel in functional assay (unknown origin).
For a further data set, the system named is V79. The data set is described as §2. It is filed as cell-based. Particulars: Macaca mulatta.
The species entered for data set [15] is Homo sapiens. Briefly: Selectivity index, ratio of IC50 for human CYP11B1 to IC50 for human CYP11B2. The essentials:
as §3

Data set [16] deals with T2, Cytochrome P450 11B1, mitochondrial (Homo sapiens, UniProt P15538).
T2 sequence (P15538 whole entry): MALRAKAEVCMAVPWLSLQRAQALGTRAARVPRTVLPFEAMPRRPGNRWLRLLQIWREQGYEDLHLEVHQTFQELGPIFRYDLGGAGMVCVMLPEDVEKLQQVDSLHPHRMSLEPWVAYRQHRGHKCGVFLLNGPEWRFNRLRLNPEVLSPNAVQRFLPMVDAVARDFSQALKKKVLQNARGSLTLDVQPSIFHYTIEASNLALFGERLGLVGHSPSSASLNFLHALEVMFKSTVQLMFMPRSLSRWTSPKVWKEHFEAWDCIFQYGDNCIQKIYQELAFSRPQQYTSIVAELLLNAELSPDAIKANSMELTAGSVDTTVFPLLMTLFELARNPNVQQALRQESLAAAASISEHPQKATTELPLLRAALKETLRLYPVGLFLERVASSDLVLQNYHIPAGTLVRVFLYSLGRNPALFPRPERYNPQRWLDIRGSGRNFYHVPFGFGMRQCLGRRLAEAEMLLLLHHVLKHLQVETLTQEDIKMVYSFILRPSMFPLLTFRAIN
Briefly: Inhibition of human CYP11B1 expressed in V79 cells incubated for 1 hr before 11-deoxycortisol substrate addition by HTRF-based assay. The format is cell-based. The essentials:
as §3

Data set [17] is filed under the species Homo sapiens. Description: Selectivity index, ratio of IC50 for CYP19 (unknown origin) to IC50 for human CYP11B2.

Activity calls are given as the source filed them. The calls are words filed in the database; no cut-off is given here.

Chain of Cytochrome P450 3A4 (P08684 whole entry): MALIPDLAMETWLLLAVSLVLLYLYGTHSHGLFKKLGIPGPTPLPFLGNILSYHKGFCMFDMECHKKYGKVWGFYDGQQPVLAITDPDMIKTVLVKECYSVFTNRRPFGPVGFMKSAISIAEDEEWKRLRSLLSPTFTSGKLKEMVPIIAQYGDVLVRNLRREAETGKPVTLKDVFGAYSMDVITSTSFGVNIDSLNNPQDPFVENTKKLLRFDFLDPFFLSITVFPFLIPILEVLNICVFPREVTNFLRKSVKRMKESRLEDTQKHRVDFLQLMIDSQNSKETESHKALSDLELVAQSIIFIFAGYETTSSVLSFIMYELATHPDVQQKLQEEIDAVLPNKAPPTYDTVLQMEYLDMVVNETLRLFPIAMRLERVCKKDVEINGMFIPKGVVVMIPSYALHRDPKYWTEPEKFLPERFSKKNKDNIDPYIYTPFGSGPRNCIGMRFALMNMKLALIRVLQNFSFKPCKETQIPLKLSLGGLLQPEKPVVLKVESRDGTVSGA
Chain of Sodium channel protein type 5 subunit alpha (Q14524 whole entry): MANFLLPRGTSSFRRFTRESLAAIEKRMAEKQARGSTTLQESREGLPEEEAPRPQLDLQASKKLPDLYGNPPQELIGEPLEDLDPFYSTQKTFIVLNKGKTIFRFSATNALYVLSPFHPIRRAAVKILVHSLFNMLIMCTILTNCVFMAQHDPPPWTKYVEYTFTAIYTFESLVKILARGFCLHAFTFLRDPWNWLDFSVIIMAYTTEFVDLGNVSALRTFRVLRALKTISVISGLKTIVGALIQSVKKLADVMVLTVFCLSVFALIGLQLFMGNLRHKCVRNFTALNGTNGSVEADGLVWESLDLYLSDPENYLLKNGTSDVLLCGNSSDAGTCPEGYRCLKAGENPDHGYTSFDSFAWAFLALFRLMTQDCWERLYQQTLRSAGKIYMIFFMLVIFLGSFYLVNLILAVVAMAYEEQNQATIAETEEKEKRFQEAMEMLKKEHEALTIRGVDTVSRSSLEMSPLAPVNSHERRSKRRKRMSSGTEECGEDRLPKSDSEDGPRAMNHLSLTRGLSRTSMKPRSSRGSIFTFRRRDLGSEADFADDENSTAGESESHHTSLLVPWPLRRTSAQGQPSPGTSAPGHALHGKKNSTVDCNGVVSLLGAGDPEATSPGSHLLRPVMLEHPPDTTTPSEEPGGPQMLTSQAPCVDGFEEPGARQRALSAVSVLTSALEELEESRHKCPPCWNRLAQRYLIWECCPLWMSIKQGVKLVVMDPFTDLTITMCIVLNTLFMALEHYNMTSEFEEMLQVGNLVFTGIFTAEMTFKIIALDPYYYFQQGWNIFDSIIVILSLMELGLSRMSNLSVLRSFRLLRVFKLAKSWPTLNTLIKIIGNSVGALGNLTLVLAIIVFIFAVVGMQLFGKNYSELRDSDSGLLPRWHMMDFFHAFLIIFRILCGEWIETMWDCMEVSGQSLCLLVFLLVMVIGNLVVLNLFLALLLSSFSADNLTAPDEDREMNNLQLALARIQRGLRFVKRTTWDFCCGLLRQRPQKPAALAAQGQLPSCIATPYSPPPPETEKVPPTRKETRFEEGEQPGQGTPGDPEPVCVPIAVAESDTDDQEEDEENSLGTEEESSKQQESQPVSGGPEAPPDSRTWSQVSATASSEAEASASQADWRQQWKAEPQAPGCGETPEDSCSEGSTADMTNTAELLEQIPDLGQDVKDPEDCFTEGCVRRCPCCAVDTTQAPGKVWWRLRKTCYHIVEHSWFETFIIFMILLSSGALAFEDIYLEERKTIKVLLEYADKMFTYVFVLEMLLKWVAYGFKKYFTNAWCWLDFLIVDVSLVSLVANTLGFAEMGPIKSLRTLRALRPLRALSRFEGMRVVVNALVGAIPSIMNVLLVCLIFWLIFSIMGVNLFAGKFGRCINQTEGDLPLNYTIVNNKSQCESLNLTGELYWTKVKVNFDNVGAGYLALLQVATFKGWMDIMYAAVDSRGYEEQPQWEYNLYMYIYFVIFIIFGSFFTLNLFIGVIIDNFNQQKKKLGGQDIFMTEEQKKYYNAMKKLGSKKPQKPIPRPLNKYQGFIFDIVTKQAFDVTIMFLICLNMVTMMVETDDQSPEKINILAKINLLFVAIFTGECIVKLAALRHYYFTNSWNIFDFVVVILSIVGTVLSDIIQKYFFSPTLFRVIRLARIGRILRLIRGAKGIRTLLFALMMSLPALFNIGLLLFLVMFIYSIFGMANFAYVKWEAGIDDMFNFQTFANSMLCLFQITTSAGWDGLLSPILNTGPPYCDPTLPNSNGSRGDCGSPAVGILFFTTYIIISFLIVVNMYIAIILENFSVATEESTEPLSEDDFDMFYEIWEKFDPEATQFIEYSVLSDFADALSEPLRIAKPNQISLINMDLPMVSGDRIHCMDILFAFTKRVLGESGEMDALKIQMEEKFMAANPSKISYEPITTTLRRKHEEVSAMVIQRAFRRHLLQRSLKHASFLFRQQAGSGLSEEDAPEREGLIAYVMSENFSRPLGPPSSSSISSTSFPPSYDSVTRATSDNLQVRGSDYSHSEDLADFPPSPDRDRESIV
Chain of Voltage-dependent L-type calcium channel subunit alpha-1C (Q13936 whole entry): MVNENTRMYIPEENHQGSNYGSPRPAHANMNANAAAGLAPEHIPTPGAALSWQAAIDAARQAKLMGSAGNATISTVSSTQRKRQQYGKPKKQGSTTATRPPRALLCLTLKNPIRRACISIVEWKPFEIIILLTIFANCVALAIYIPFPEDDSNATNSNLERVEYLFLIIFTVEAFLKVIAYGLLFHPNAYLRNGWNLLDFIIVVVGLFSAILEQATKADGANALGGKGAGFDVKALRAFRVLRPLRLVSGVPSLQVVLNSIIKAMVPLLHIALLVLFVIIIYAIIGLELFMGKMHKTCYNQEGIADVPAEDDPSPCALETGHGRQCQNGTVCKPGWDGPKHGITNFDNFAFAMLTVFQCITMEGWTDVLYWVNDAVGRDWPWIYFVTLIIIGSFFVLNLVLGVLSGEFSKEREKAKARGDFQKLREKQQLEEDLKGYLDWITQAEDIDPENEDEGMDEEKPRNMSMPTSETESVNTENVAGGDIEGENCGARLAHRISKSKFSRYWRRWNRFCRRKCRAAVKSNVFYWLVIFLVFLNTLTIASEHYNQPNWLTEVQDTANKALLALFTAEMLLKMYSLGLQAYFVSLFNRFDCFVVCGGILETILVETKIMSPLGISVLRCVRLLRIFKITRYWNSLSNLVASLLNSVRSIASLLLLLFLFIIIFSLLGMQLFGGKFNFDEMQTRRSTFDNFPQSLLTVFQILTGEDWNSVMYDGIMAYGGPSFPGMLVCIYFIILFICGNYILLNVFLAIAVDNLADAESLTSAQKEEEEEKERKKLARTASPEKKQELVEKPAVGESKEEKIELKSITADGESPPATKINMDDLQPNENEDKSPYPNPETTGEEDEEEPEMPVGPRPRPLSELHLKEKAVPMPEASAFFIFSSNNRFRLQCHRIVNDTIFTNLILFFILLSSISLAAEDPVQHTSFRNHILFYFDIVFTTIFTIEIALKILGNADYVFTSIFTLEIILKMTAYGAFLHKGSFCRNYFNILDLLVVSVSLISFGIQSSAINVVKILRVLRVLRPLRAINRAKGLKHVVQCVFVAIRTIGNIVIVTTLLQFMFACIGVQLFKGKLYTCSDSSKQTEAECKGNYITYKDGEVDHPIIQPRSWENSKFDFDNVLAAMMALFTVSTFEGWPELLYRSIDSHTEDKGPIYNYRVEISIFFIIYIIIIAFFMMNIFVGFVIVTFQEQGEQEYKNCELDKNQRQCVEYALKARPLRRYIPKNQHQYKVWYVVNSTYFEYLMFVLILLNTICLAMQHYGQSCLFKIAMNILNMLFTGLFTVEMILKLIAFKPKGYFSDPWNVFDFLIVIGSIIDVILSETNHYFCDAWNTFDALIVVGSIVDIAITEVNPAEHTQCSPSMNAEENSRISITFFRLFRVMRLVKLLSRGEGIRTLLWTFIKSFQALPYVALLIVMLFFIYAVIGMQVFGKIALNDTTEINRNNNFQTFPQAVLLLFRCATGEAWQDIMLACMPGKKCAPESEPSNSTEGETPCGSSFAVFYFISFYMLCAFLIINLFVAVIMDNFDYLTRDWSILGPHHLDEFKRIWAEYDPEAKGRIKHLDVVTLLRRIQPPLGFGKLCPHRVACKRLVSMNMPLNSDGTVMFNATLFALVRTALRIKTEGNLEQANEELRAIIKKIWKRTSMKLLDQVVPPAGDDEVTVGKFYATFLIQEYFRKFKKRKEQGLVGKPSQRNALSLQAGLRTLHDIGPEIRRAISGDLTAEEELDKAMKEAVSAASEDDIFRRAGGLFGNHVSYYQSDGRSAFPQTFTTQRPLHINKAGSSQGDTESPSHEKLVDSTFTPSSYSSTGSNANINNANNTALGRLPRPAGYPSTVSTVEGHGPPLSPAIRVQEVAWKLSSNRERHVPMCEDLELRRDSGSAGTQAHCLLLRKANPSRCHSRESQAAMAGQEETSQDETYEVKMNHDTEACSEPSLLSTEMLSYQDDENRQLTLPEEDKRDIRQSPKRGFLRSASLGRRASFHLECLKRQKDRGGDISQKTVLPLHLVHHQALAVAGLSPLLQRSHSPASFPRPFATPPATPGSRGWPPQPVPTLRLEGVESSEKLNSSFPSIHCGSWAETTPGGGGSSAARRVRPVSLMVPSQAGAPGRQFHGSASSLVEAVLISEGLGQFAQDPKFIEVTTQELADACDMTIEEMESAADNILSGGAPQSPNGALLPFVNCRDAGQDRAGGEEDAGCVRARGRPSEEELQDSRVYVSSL

For the compound `CC(C)(O)c1cncc(-c2nc3ccc(F)cc3n2C2CC2)c1` [MSD-CYP11B2], the inhibition entry with Rhesus monkey [1] and with Rhesus monkey [5] was “inactive” throughout. Further, the “inhibition (INH)” value in the data set with Rhesus monkey [2] was found to be 62%. In the data set on Rhesus monkey [3], the inhibition result is “Dose-dependent effect”. Besides, the half-maximal inhibitory concentration (IC50) (commonly the concentration needed to halve the response being measured) in data set [4] is 0.0003 µM; against Cytochrome P450 3A4 it was > 50 µM; in [9], 0.041 µM. Besides, testing at 0.3 mg/kg in the data set on Rhesus monkey [6] gave an inhibition in vivo of 95%. The “Cp(f)” value in the data set with Rhesus monkey [7] is listed as 27 nM; with Rhesus monkey [8] it was 12 nM. Moreover, the outcome with Rhesus monkey [10] was inactive.
On to `Fc1cncc(-c2nc3cc(F)c(F)cc3n2C2CC2)c1`, for which the IC50 in [11] was 0.0047 µM; in data set [13], > 30 µM; in data set [14], > 30 µM; on Cytochrome P450 3A4, > 50 µM; in [16] it was 0.435 µM. Also, the half-life – broadly, how long it takes for the measured level to halve – in [12] was 7.4 h. In addition, in the data set on V79, the inhibition entry is “Active”. Also, the Ratio IC50 in the data set filed under Homo sapiens [15] worked out at 93; in the data set filed under Homo sapiens [17], 500.
